Test results: publication PMC5707466 (Chemical Science, 2015)
Read-outs that look alike come from different tables or passages of the source. Where no end group is shown, it is not given here. [ ]: non-standard residue; d: D form. AzaTyr = not defined here

Legend:
[1] = Theoretical effective diffusion through microporous membrane; conditions: 200 nm membrane pore radius
Summary of the method: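 This is a calculation, not a measurement: Deff/D0 through the membrane was computed with the Renkin equation from hydrodynamic radius (RH) and pore radius (RP), with a membrane pore diameter of 0.4 μm. Theoretical effective diffusion times assumed continuous stirring of the chambers.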

[2] = SPR monitoring of sucrose diffusion/equilibration in dialysis chamber; format: physicochemical; conditions: for t eff unstirred (experimental): passive mixing, fit of SPR data with eqn (2); for experimental effective diffusion time: unstirred
Summary of the method: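 The dialysis chamber was a PDMS spacer (150 μm–1.0 mm) on the gold prism, filled with PBS and topped by a 0.4 μm-pore membrane. The sensor carried a 3-MPA-LHDLHD-OH monolayer. Sucrose was injected into the reservoir, and the SPR response was followed in the sensing chamber. Neither chamber was stirred, so mixing was by diffusion only. Effective diffusion time was fitted with c = ceq(1 – e^(–t/teff)).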

[3] = SPR calibration with sucrose solutions; format: physicochemical; conditions: absence of the microporous membrane; calibration slope
Summary of the method: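 The SPR instrument was calibrated without the microporous membrane by successive injections of sucrose solutions with refractive indices from 1.33772 to 1.35589. Sensitivity is the response per refractive index unit (nm/RIU).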

[4] = with microporous membrane
CD36 [5] = biological target: T1, CD36 (Homo sapiens, UniProt P16671); experiment: CD36 SPR biosensor with dialysis chamber; format: binding; conditions: for SPR signal change: 10 μM peptide, buffer (PBS), CD36 sensor
Summary of the method: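 Hexahistidine-tagged CD36 was captured by Cu2+ chelation on a 3-MPA-LHDLHD-OH monolayer. The monolayer was self-assembled overnight, then NTA-coupled via EDC/NHS. A PDMS spacer was filled with PBS and capped with a 0.4 μm-pore membrane. Peptide in PBS, untreated serum or whole blood was injected into the reservoir for 90 min per concentration. Triplicates ran in separate sensing chambers, with blank serum/blood in the reference channel and background subtracted.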

CD36 [6] = biological target: T1, CD36; experiment: CD36 SPR biosensor without dialysis chamber; format: binding; conditions: matrix not stated
CD36 [7] = biological target: T1, CD36; conditions: saline solution (stated for DBG178); CD36 SPR biosensor; cited from earlier work
[8] = biological target: hexahistidine-tagged type B scavenger receptor CD36 (cluster of differentiation 36) (UniProt P16671); experiment: SPR
[9] = biological target: hexahistidine-tagged type B scavenger receptor CD36 (cluster of differentiation 36) (UniProt P16671); experiment: SPR; remark: listed apart in the source
[10] = biological target: hexahistidine-tagged type B scavenger receptor CD36 (cluster of differentiation 36) (UniProt P16671); experiment: SPR; remark: listed apart in the source

Chain of hexahistidine-tagged type B scavenger receptor CD36 (cluster of differentiation 36) (P16671 whole entry): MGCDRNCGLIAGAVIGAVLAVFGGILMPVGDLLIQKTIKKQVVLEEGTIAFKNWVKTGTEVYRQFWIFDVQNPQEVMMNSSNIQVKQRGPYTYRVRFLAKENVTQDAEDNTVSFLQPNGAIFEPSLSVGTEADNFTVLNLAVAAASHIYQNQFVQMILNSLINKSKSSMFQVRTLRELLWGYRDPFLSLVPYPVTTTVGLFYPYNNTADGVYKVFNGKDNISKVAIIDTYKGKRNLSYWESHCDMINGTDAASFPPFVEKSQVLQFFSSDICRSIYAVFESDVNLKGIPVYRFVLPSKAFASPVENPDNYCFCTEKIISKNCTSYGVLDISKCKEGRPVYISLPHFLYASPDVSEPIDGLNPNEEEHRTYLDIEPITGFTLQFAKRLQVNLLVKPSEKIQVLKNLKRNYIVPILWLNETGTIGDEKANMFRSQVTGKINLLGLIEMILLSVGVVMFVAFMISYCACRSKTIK
T1 sequence (P16671 whole entry): as above

In the case of OC[C@H]1O[C@@](CO)(O[C@H]2O[C@H](CO)[C@@H](O)[C@H](O)[C@H]2O)[C@@H](O)[C@@H]1O [Sucrose, sucrose], the RH/RP [1] is reported as 0.00235, the “t eff unstirred (experimental)” value ([2]; spacer 0.15 mm) is reported as 5529 s and the “t eff unstirred (experimental)” value ([2]; spacer 0.30 mm) is reported as 9892 s. The “t eff unstirred (experimental)” value ([2]; spacer 0.60 mm) was 26 590 s, the “experimental effective diffusion time” value ([2]; spacer 1 mm (1000 μm), b26 prints unit as hours) was 15.5 h and the “t eff unstirred (experimental)” value ([2]; spacer 1.00 mm) was 55 687 s. The “experimental effective diffusion time” value ([2]; spacer 150 μm) was 1.5 h, the “increase in equilibration time of the sensing chamber in absence of mixing” value ([2]; spacer 150 μm, unstirred experimental vs stirred theoretical) was 300 fold and the “SPR sensitivity without microporous membrane” value [3] was 2221 nm/RIU.

For “BSA: bovine serum albumin (BSA) (MW = 66.4 kDa)”, the “diffusion time required to observe a significant SPR response / large shift” value [4] was ~8 h.

In the case of “His-D-Trp-Ala-AzaTyr-D-Phe-Lys-NH2 [DBG178]”, the SPR response (CD36 [5]; 7.5 μM, human serum, dialysis chamber, 90 min, reference-subtracted, triplicate) is reported as 0.49 ± 0.02 nm, the SPR signal change (CD36 [5]; dialysis chamber) is reported as 0.28 ± 0.11 nm and the “concentrations that could not be detected” value (CD36 [5]; dialysis chamber, saline/PBS, 90 min per concentration) is reported as “below 5 μM”. The “difference in SPR response with vs without dialysis chamber” value (CD36 [5]; highest concentration) was 12%, the “SPR response with the microdialysis chamber” value (CD36 [5]; highest concentration, matrix not stated) was 0.78 nm and the “calibration curve signal in human serum (in words)” value (CD36 [5]; human serum vs PBS, same concentration range, Fig. 3) was “increased in signal compared to PBS”. For the same molecule, the “SPR response at nanomolar concentrations” value (CD36 [5]; nanomolar range, dialysis chamber) was “below the detection limit of the SPR sensor”, the “analysis time sufficient to reach equilibrium of the SPR sensor” value (CD36 [5]; whole blood, dialysis chamber, Fig. SI4) was 90 min and the “SPR response in whole blood (in words)” value (CD36 [5]; whole human blood, 5, 7.5 and 10 μM, vs human serum, Fig. 3) was “in great agreement with human serum”. For the same molecule, the “SPR response without the dialysis chamber” value (CD36 [6]; 8.75 μM, no dialysis chamber) was 0.71 ± 0.10 nm, the “SPR response without the microporous membrane” value (CD36 [6]; highest concentration) was 0.89 nm and the Kd (CD36 [7]) was 5 µM.

In the case of “His-D-Trp-AzaLeu-Trp-D-Phe-Ala-NH2 [CP-2B(i), reference compound]”, the SPR signal change (CD36 [5]; dialysis chamber) is given as “–0.073 ± 0.030 nm” and the Kd (CD36 [7]) is given as 31 µM.

For H[dW]A[AzaTyr][dF]K-NH2 (reading uncertain; also: printed as His-D-Trp-Ala-AzaTyr-D-Phe-Lys-NH2) [DBG178 (His-D-Trp-Ala-AzaTyr-D-Phe-Lys-NH2)], the SPR response at the highest concentration [8] was 0.78 nm, the SPR response at 7.5 uM [9] was 0.46 nm and the Kd [10] was 17 µM. For the same molecule, the SPR response at 7.5 uM [10] was 0.49 nm, the SPR response at 8.75 uM [10] was 0.71 nm and the SPR response at the highest concentration [10] was 0.89 nm. The SPR signal change at 10 uM [10] was 0.28 nm.
